High-throughput results as filed in PubChem BioAssay.
KCNQ1 act: potentiators or activators of KCNQ1 channel, primary screen, cell-based, thallium flux, high-throughput. 310,000 compounds, 0.35% hits. B-score at 10 µM. Potassium voltage-gated channel subfamily KQT member 1 (Homo sapiens), P51787. AID 2648, 2010. CHO-K1 KCNQ1, thallium flux FluxOR fluorescence; stronger effect = higher value;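 active means fluorescence ratio B-score, a plate-corrected score, at least three library SD, with initial intensity B-score within 5 SD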
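Assay system: CHO-K1 cells stably expressing KCNQ1. Medium: assay buffer for compound exposure, DMSO matched across wells. Timing: 37 °C overnight plating, 90-min dark dye load, 20-min compound pretreatment. Signal: kinetic FluxOR fluorescence, 10 s baseline plus 110 s post-stimulus.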
KCNK3 block: human KCNK3 channel inhibitors, primary screen, CHO cells, FluxOR thallium flux, B-score; Potassium channel subfamily K member 3 (Homo sapiens), O14649; B-score at 10 µM; FluxOR fluorescence; stronger effect = lower value; 340,000 compounds, 0.84% hits;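 active means B-score under library mean minus 4 SD, starting fluorescence ratio at most library mean plus 5 SD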;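 further: more negative B-score means stronger inhibition of thallium flux through KCNK3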
Target sequence (O14649 whole entry, looked up): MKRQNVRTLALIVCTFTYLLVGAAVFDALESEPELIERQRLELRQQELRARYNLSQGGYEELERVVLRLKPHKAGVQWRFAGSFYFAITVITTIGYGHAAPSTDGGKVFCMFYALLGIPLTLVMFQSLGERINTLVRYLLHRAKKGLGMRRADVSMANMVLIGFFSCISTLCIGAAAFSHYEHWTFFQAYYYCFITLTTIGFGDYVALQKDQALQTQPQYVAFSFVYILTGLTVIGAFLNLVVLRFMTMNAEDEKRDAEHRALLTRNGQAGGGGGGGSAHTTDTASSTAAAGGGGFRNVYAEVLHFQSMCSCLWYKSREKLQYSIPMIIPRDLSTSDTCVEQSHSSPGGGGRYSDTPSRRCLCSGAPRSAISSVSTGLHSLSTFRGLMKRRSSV
KCNQ1 block: inhibitors of human KCNQ1 channel, primary screen, cell-based, thallium flux, high-throughput; Potassium voltage-gated channel subfamily KQT member 1 (Homo sapiens), P51787; CHO-K1 KCNQ1, FluxOR thallium flux fluorescence; stronger effect = higher value; B-score at 10 µM; 310,000 compounds, 1.3% hits; AID 2642, 2010;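 active means compounds whose thallium flux B-score, printed positive for inhibition, exceeds three library SD while starting fluorescence stays within three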;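 further: channel opened by potassium depolarization with thallium stimulus after 20 min compound exposure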
KCNK9 inh: KCNK9 potassium channel inhibitors, primary screen, HEK293 cells, thallium flux. FluxOR thallium flux fluorescence; stronger effect = lower value. 310,000 compounds, 1.2% hits. Potassium channel subfamily K member 9 (Homo sapiens), Q9NPC2. AID 488922, 2010. B-score at 10 µM;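 active means ratio B-score over 3 SD below the library mean, with starting fluorescence within 5 SD of its mean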;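 further: negative B-score means less thallium flux so channel inhibition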
hERG protect: hERG rescue from dofetilide block, primary screen, cell-based, CHO-hERG, FluxOR thallium flux, dofetilide IC70; Voltage-gated inwardly rectifying potassium channel KCNH2 (Homo sapiens), Q12809; dofetilide IC70 present; activation (rescue from dofetilide block), less the hit threshold, % at 10 µM; 310,000 compounds, 0.51% hits;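 active means activation above the mean of controls blocked by dofetilide plus 5 SD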;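 further: thallium influx through hERG after potassium depolarization seen as dye fluorescence rise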
KCNK9 block conf: KCNK9 potassium channel inhibitors, confirmation, HEK293 cells, thallium flux, duplicate. shares compounds with KCNK9 inh. FluxOR thallium flux fluorescence. inhibition, % at 10 µM. 4,900 compounds, 43% hits. AID 492992, 2010;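 active means thallium signal inhibited by more than 5 SD of the compound-free buffer control wells, on both duplicate plates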;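 further: 0% = assay buffer control wells without compound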
Kir21 sel: mouse Kir2.1 channel inhibition, confirmation, selectivity assay for KCNK9 modulator project, cell-based, HEK293, thallium flux; shares compounds with KCNK9 inh; 4,900 compounds, 4% hits; inhibition, % at 10 µM; Kir2.1 cells, FluxOR thallium flux fluorescence;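 active means thallium signal drop more than 5 SD beyond the mean of the no-compound control wells, seen in both duplicate plates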;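 further: signal is fluorescence rise after thallium addition divided by baseline fluorescence; plate controls were assay buffer only for no effect and full block by chlorpromazine control for full effect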
HEK293 Tl ctr: thallium flux in non-induced HEK293 cells, confirmation, counter-screen for KCNK9 inhibitor project, cell-based, second counter screen, non-induced KCNK9-HEK293; shares compounds with KCNK9 inh; inhibition, % at 10 µM; FluxOR thallium flux; 4,900 compounds, 40% hits;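 active means thallium signal drop beyond 5 SD of the untreated control mean, on both duplicate plates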;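 further: plate controls were buffer only IC0 wells for no effect and SID17386958 at its maximal inhibitory level for full effect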
An asterisk follows results filed as active; i = inactive; . = not tested or not shown. Hits are enriched below; roughly 3.1% of the tested compounds scored in any of these assays.

SMILES	KCNQ1 act	KCNK3 block	KCNQ1 block	KCNK9 inh	hERG protect	KCNK9 block conf	Kir21 sel	HEK293 Tl ctr
CC(OC(=O)CC1CC2CCC1C2)C(=O)Nc1cccc(S(=O)(=O)N2CCOCC2)c1 (stereo unspecified)	i	i	i	i	-18	.	.	.
Oc1ccc(Br)cc1-c1nc2cnccn2c1NC1CCCCC1	i	i	i	-9.4*	-14	i	i	30%*
CC(C)Cn1c(N)c(C(=O)COC(=O)c2ccc(Br)cc2)c(=O)n(C)c1=O	.	i	.	.	.	.	.	.
Cc1ccc(Cl)cc1Nc1nc(-c2sc(NC(=O)c3ccco3)nc2C)cs1	i	i	i	-12*	-29	34%*	i	i
Cc1cccc(NC(=O)[C@@H]2CCCN2S(=O)(=O)c2ccc(Cl)cc2)c1	.	i	.	.	.	.	.	.
Cc1cc(C(=O)N2CCCC(C(=O)c3ccc4ccccc4c3)C2)n(C)n1 (stereo unspecified)	i	i	i	i	-6	i	i	i
OC1(c2ccc(F)cc2)CSC(=Nc2cccnc2)N1Cc1ccco1 (stereo unspecified)	i	i	i	i	-22	.	.	.
COc1c(C)cc(C(=O)C2CCCN(C(=O)c3ccoc3)C2)cc1C (stereo unspecified)	i	i	i	i	-12	.	.	.
CCOc1ccc(S(=O)(=O)N2CCN(Cc3ccc4c(c3)OCO4)CC2)cc1Cl	i	i	i	i	-5	i	i	i
CC(C)NC(=O)Nc1ccc2c(c1)C(=O)N([C@H](C)CO)C[C@H](C)[C@@H](CN(C)S(=O)(=O)c1cn(C)cn1)O2	.	i	.	.	.	.	.	.
CCCCn1c(N)c(N(CC)C(=O)c2ccccc2F)c(=O)[nH]c1=O	i	i	i	i	-2	.	.	.
Cc1cc2ccccn2c1C(=O)c1ccccc1F	i	i	i	-12*	-7	i	i	i
O=C(CCN1C(=O)C2C3CCC(C3)C2C1=O)Nc1cccc(Cl)c1 (stereo unspecified)	i	i	i	i	-6	.	.	.
Oc1ccc(N2CCN(c3nc(-c4cccs4)nc4ccccc34)CC2)cc1	i	i	i	-8.4*	-12	i	i	i
Cc1ccc(CN2CCSc3ccc(C(=O)NC4CCCC4)cc32)cc1	i	i	i	-11*	-8	52%*	i	31%*
O=S(=O)(c1ccccc1F)N1CCN(Cc2cc3c(cc2Br)OCCO3)CC1	.	i	.	.	.	.	.	.
COc1ccc(OC)c(-c2cc(C(=O)N/N=C/c3ccc(F)cc3)c3ccccc3n2)c1	i	i	i	i	-16	.	.	.
CC1(C)CC(=O)C2=C(C1)c1c(ccc3ccccc13)NC2c1ccc(OCC(=O)O)cc1 (stereo unspecified)	i	i	i	i	-10	.	.	.
CCCc1nc2ccccc2c(=O)n1/N=C/c1ccccc1O	i	i	6*	-8.4*	-16	60%*	i	30%*
COc1ccc(C(=O)OCC(=O)c2c[nH]c3ccccc23)c(OC)c1	.	i	.	.	.	.	.	.
O=C(O)/C(=C\c1ccc2ccccc2c1)c1cccc2ccccc12	i	i	i	i	-6	.	.	.
c1ccc(CSc2nnnn2-c2ccc3c(c2)OCCO3)nc1	i	i	i	i	0	.	.	.
N/C(Cc1ccc([N+](=O)[O-])cc1)=N\OC(=O)COc1ccccc1Cl	i	i	i	i	-12	.	.	.
CN(C)CC/C=C1/c2ccc(F)cc2Sc2ccc(Cl)cc21	i	i	i	i	-18	i	50%*	i
Cc1ccc(OCc2nc(-c3ccccc3)no2)c(C)c1	i	i	i	i	-6	i	i	40%*
SMILES	KCNQ1 act	KCNK3 block	KCNQ1 block	KCNK9 inh	hERG protect	KCNK9 block conf	Kir21 sel	HEK293 Tl ctr
COc1ccc(OC)c(-c2nc(C(=O)NCC3CCCO3)cc3c2[nH]c2ccccc23)c1 (stereo unspecified)	i	i	i	i	-14	.	.	.
O=C1c2ccccc2C(=O)N1Cc1nc(-c2ccccc2)no1	i	i	i	i	-8	i	i	i
Cc1ccc(OCC(=O)NNC(=S)NC(=O)C2CC2)c(C)c1	i	i	i	i	-10	.	.	.
CC[C@]12c3[nH]c4ccc(OC)cc4c3CCN1C(=O)C(CC(=O)NCCCN(C)C)C[C@@H]2C(=O)N1CCN(C(=O)c2ccco2)CC1 (stereo partly specified)	.	i	.	.	.	.	.	.
Cc1ccc(Cl)cc1N1CCN(Cc2nc3c(c(=O)[nH]c(=O)n3C)n2Cc2ccccc2F)CC1	i	i	i	-8.8*	-17	i	i	i
CC(C)N(C)Cc1cn(C)nc1-c1ccc(Oc2ccccc2)cc1	i	i	i	i	-5	.	.	.
CCCn1c(=O)c(C(=O)Nc2cccc(C)n2)c(O)c2ccccc21	i	i	i	-10*	-7	i	i	29%*
CCCCCCC(CC(=O)NCc1cccnc1)CC(=O)NCc1cccnc1	i	i	i	i	-9	.	.	.
CCOC(=O)CNc1ncc(C(F)(F)F)cc1Cl	i	i	i	i	-1	.	.	.
CCOC(=O)COc1nc(-c2ccco2)cc(-c2ccco2)c1C#N	i	i	i	-10*	-2	67%*	i	36%*
O=C(CSc1ccccn1)N1CCNC1=O	.	i	.	.	.	.	.	.
Cc1nc2c(-c3ccccc3)c(C)nn2c(C)c1CCC(=O)O	i	i	i	i	-6	.	.	.
COc1ccc(C2CC(=O)N3CN(c4ccc(C)c(Cl)c4)CSC3=C2C#N)cc1 (stereo unspecified)	i	i	i	i	-9	i	i	i
